This is an account of results in PMC2920133 (Biochemistry, 2010).

Numbering of substitutions follows the chain as printed. Read-outs that look alike come from different tables or passages of the source.

For data set [1], the target named is ArsD109 T15W single-tryptophan derivative (Escherichia coli, UniProt P46003, T15W/W35Y/W97Y). Kind of data set: Intrinsic tryptophan fluorescence quenching, metalloid binding to T15W. The note with it: for fluorescence quenching: high concentrations: 5 mM As(III) or 0.1 mM Sb(III) (Figure 2B).
The target of a further data set is T1, ArsD109 C18G/T15W (Escherichia coli, UniProt P46003, C18G/T15W/W35Y/W97Y).
T1 sequence (P46003 1-109 T15W/C18G/W35Y/W97Y): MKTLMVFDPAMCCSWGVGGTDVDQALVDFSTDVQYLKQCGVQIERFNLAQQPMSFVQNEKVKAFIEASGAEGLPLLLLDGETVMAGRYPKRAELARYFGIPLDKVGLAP
Description: Intrinsic tryptophan fluorescence quenching, As. Format: binding. A digest of the protocol:
(§1)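 N-terminal His6 ArsD109 (W35/97Y, T15W, plus single Cys→Gly) expressed in BL21(DE3) with 0.3 mM IPTG for 3 h. Used at 1 μM in 50 mM MOPS-KOH pH 7.5 with 0.25 mM EDTA, room temperature. Sodium arsenite titrated. Quenching rate k_obs (ex 295 nm, em 345 nm) fitted per arsenite concentration; k_obs = k_off + k_on[As(III)], and Kd = k_off/k_on.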

In another data set the target is T2, ArsD109 C13G/T15W (Escherichia coli, UniProt P46003, C13G/T15W/W35Y/W97Y).
T2 sequence (P46003 1-109 C13G/T15W/W35Y/W97Y): T1 sequence (P46003 1-109 T15W/C18G/W35Y/W97Y) with C13G, G18C
Kind of data set: Intrinsic tryptophan fluorescence quenching, As. Format: binding. The method, boiled down: as §1

Data set [2] has as its target ArsD109 V17W single-tryptophan derivative (Escherichia coli, UniProt P46003, V17W/W35Y/W97Y). Format: binding. The note with it: for fluorescence quenching: high concentrations: 5 mM As(III) or 0.1 mM Sb(III) (Figure 2B).
Data set [3] deals with single-tryptophan derivatives of ArsD109. The format is binding, Escherichia coli. The settings on record: 1 μM protein mixed with equimolar As(III), absence of added thiols. The method, boiled down:
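Single-tryptophan ArsD109 (N-terminal His6, W35/97Y background carrying T15W or V17W), expressed in E. coli BL21(DE3). Protein at 1 μM in 50 mM MOPS-KOH pH 7.5 with 0.25 mM EDTA, room temperature, no thiol added. Sodium arsenite added from concentrated stock. Trp fluorescence (ex 295 nm, em 345 nm) followed over time and corrected for dilution.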

Another data set addresses T3, ArsD109 C12G/T15W (Escherichia coli, UniProt P46003, C12G/T15W/W35Y/W97Y).
T3 sequence (P46003 1-109 C12G/T15W/W35Y/W97Y): T1 sequence (P46003 1-109 T15W/C18G/W35Y/W97Y) with C12G, G18C
Kind of data set: Intrinsic tryptophan fluorescence quenching, As. The format is binding. The method, boiled down:
as §1

A further data set concerns the target ArsD109-ArsA (Escherichia coli, UniProt P08690+P46003, DEL110-120). Description: Metalloid transfer assay on amylose column. The settings on record: 5 mM nucleotide. The format is biochemical.
The conditions of data set [4]: thiolate of GS^−1; cited from earlier work.
The target in another data set is ArsA ATPase (Escherichia coli, UniProt P08690). Kind of data set: Coupled ATPase assay, metalloid-stimulated ArsA activity. The format is biochemical. The settings on record: DMSA titration.
Setting [5] is: quenching of T15W fluorescence, retains Cys12 and Cys13.
Setting [6] is: quenching of T15W fluorescence, retains Cys12 and Cys18.
Setting [7] is: quenching of T15W fluorescence, retains Cys13 and Cys18.
The mark [8] stands for this setting: additive 5 mM, 50 μM sodium arsenite, pH 7.5.

Take `O=[As][O-].[Na+]` [As(III), sodium arsenite]: the koff result in data set [1] (As(III) concentration dependence of fluorescence quenching, no added thiols) is “(3 ± 1) × 10^−4 s^−1”; on ArsD109 C18G/T15W (setting [5]), “(1.4 ± 0.1) × 10^−3 s^−1”; on ArsD109 C13G/T15W (setting [6]) it was “(2.7 ±0.1) × 10^−3 s^−1”; at ArsD109 C12G/T15W (setting [7]), “(2.4 ± 0.1) × 10^−3 s^−1”. Besides, the Kd in data set [1] (calculated from koff/kon) was 1.5 ± 0.5 µM; at ArsD109 C18G/T15W (calculated from koff/kon), 28 ± 3 µM; at ArsD109 C13G/T15W (calculated from koff/kon), 68 ± 6 µM; in [2] (read-out: Kd (binding affinity), calculated from koff/kon), 2 ± 1 µM; on ArsD109 C12G/T15W (calculated from koff/kon) it was 48 ± 3 µM. Also, the fluorescence quenching result in [1] and in data set [2] was “approximately 50%” each time. Moreover, the kon entry on ArsD109 C18G/T15W (setting [5]) is recorded as “(5 ± 0.1) × 10^−5 s^−1 μM^−1”; on ArsD109 C13G/T15W (setting [6]), “(4 ±0.2) × 10^−5 s^−1 μM^−1”; on ArsD109 C12G/T15W (setting [7]), “(5 ± 0.1) × 10^−5 s^−1 μM^−1”. The “rate of fluorescence quenching at pH 9 relative to pH 7” value in data set [2] (50 μM sodium arsenite, 1 μM V17W, absence of GSH) was ~ 10 fold. Besides, in data set [2] (50 μM sodium arsenite, pH 7.5), the “fluorescence change in the absence of GSH” value is recorded as “decreased very slowly”. The “time to attain a steady-state level of fluorescence” value in [3] is “more than 2 h”.

For the compound `OCCS` [β-mercaptoethanol], the “effect of additive on rate of fluorescence quenching by As(III)” value (“effect of additive” below) in data set [2] (setting [8]) is given as “increased the rate of quenching”.

As to `Nc1ncnc2c1ncn2[C@@H]1O[C@H](CO[P@](=O)(O)O[P@](=O)(O)O[P@@](=O)(O)S)[C@@H](O)[C@H]1O` [MgATP-γ-S], the “transfer of As(III) from MBP-ArsD109 to ArsA” value (from here on “transfer of As(III)”) at ArsD109-ArsA (room temperature) is on record as “did not promote transfer”.

Turning to `Nc1ncnc2c1ncn2[C@@H]1O[C@H](COP(=O)([O-])OP(=O)([O-])O)[C@@H](O)[C@H]1O.[Mg+2]` [MgADP], at ArsD109-ArsA (room temperature), the “transfer of As(III)” value is “As(III) eluted with MBP-ArsD109 and not with ArsA”.

For `O.O.O.O=C([O-])[C@H]([O-])[C@@H]([O-])C(=O)[O-].O=C([O-])[C@H]([O-])[C@@H]([O-])C(=O)[O-].[K+].[K+].[Sb+3].[Sb+3]` [Sb(III), potassium antimonyl tartrate], the fluorescence quenching entry in data set [1] and in data set [2] was “approximately 50%” each time. In addition, in data set [2] (2.5 μM, pH 7.5), the “fluorescence quenching in the absence of added monothiols” value is given as “rapidly quenched fluorescence”.

Take `N[C@@H](CCC(=O)N[C@@H](CS)C(=O)NCC(=O)O)C(=O)O` [GSH, reduced glutathione]: the “acceleration of rate of As(III) fluorescence quenching” value in [2] (5 mM GSH, 50 μM sodium arsenite, 1 μM V17W, pH 7.5) was 10 fold. Also, the “rate of As(III) fluorescence quenching with additive” value in data set [2] (5 mM GSH, 50 μM sodium arsenite, pH ≥8) is “too fast to measure accurately”. The “effect of additive” value in data set [2] (additive 0.2 mM, 50 μM sodium arsenite, pH 7.5) is “had little effect”; in [2] (setting [8]), “increased the rate substantially”. Besides, in data set [4], the pKa was 8.7.

`N[C@@H](CS)C(=O)O` [L-cysteine]: the “effect of additive” value in data set [2] (setting [8]) is reported as “increased the rate of quenching”.

Turning to `Nc1ncnc2c1ncn2[C@@H]1O[C@H](COP(=O)(O)OP(=O)([O-])OP(=O)([O-])O)[C@@H](O)[C@H]1O.[Mg+2]` [MgATP], the results for the “transfer of As(III)” value on ArsD109-ArsA (4 °C) and at ArsD109-ArsA (room temperature) were “almost no As(III) eluted with ArsA” and “nearly all of the As(III) eluted in the ArsA-containing fractions”, respectively.

Consider `O=C(O)[C@@H](S)[C@@H](S)C(=O)O` [DMSA, dimercaptosuccinic acid], for which the “effect on basal activity of ArsA” value at ArsA ATPase (0.3 μM ArsA alone) is given as “did not affect”. Besides, the “effect on As(III)-stimulated rate of ArsA activity” value at ArsA ATPase (0.3 μM ArsA, 0.5 mM sodium arsenite) is “inhibited”.

For `O=C(O)CCP(CCC(=O)O)CCC(=O)O` [TCEP, tris(2-carboxyethyl)phosphine], the “effect of additive” value in data set [2] (setting [8]) is listed as “did not increase the rate of quenching”.
